Measurements reported in ChEMBL document CHEMBL4304834, “3-Amino-chromanes and Tetrahydroquinolines as Selective 5-HT2B, 5-HT7, or σ1 Receptor Ligands” (ACS Med Chem Lett, 2019).

How the values were obtained:
[1] = target: 5-hydroxytryptamine receptor 1E (Homo sapiens, UniProt P28566); experiment: Displacement of [3H]-HT from human recombinant 5-HT1E receptor expressed in stable HEK cells after 90 mins by microbeta scintillation counting method; type: cell-based
Outline: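 Radioligand binding run by the NIMH Psychoactive Drug Screening Program. […] Otherwise Ki comes from sigmoidal curve fits of triplicate measurements in a single experiment, or is averaged over repeated experiments each run in triplicate.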

[2] = target: 5-hydroxytryptamine receptor 2B (Homo sapiens, UniProt P41595); experiment: Displacement of [3H]-LSD from human recombinant 5-HT2B receptor stably expressed in HEK cells after 90 mins by microbeta scintillation counting method; type: cell-based; details: read-out: pKi (converted)
Outline: (§1)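 Run by NIMH Psychoactive Drug Screening Program. Otherwise, competition binding curves are generated and pKi is taken from a sigmoidal curve fit. Data are either triplicate measurements within one experiment, with the error from the fit, or the mean of repeated experiments, each run in triplicate.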

[3] = target: 5-hydroxytryptamine receptor 7 (Homo sapiens, UniProt P34969); experiment: Displacement of [3H]-LSD from human recombinant 5-HT7 receptor expressed in stable HEK cells after 90 mins by microbeta scintillation counting method; type: cell-based; outline: as §1
[4] = target: T1, Alpha-1D adrenergic receptor (Homo sapiens, UniProt P25100); experiment: Displacement of [3H]-Prazosin from human recombinant adrenergic Alpha1D receptor expressed in cells after 90 mins by microbeta scintillation counting method; type: cell-based
T1 sequence (P25100 whole entry): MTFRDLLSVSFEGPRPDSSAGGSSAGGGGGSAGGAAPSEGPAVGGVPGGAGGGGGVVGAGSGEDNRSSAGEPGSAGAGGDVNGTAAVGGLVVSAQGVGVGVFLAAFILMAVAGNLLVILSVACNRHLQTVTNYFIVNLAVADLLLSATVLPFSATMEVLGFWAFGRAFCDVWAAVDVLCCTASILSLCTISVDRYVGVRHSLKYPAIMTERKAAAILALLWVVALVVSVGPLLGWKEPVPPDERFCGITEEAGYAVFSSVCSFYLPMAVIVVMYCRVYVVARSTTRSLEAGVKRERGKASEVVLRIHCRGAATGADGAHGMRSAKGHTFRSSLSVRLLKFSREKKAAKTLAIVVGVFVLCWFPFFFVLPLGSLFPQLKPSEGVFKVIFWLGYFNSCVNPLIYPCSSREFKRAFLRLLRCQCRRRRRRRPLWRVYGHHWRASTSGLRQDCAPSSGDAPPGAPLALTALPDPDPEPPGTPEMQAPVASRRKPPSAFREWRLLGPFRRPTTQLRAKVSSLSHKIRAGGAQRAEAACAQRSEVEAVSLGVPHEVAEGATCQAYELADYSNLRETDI
Outline: (§2)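 Radioligand binding was run by the NIMH Psychoactive Drug Screening Program. Compounds were first screened at 10 μM. Those giving ≥50% binding were taken to full competition curves. Ki is reported as pKi from a sigmoidal curve fit of triplicate measurements in a single experiment; the error is the curve-fit error.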

D(1B) dopamine receptor = D(1B) dopamine receptor (Homo sapiens, UniProt P21918); experiment: Displacement of [3H]-SCH23390 from human recombinant dopamine D5 receptor expressed in HEKT cells after 90 mins by microbeta scintillation counting method; type: cell-based; outline: as §2
[5] = target: GABA-A receptor; anion channel; experiment: Displacement of [3H]-Muscimol from GABAA receptor in rat brain incubated for 90 mins by microbeta scintillation counting method; type: tissue-based
Outline: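 Radioligand binding run by the NIMH Psychoactive Drug Screening Program. Otherwise Ki comes from sigmoidal curve fits of triplicate measurements in a single experiment, or is averaged over repeated experiments each run in triplicate.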

Histamine H1 receptor = Histamine H1 receptor (Homo sapiens, UniProt P35367); experiment: Displacement of [3H]-Pyrilamine from human recombinant histamine H1 receptor expressed in stable HEK cells after 90 mins by microbeta scintillation counting method; type: cell-based; outline: as §2
[6] = target: Sigma intracellular receptor 2 (Homo sapiens, UniProt Q5BJF2); experiment: Displacement of […] from human recombinant sigma2 receptor expressed in HEKT cells after 90 mins by microbeta scintillation counting method; type: cell-based; outline: as §1
[7] = target: T2, D(4) dopamine receptor (Homo sapiens) (UniProt P21917); experiment: Displacement of [3H]-methylspiperone from human recombinant dopamine D4 receptor expressed in Stable HEK cells at 10 uM after 90 mins by microbeta scintillation counting method relative to control; type: cell-based
T2 sequence (whole entry): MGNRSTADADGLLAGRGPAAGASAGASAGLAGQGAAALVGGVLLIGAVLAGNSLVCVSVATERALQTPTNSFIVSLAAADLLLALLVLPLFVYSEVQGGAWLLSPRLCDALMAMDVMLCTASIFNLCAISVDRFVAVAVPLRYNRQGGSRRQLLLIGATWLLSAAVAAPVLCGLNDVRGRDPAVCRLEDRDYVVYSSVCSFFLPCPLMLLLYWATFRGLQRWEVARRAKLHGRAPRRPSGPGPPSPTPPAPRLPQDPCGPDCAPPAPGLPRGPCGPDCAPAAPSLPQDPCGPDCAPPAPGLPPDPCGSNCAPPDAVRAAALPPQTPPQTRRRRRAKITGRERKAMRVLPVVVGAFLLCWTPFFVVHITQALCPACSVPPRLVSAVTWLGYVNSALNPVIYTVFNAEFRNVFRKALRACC

[8] = target: T3, Muscarinic acetylcholine receptor M2 (Homo sapiens) (UniProt P08172); experiment: Displacement of [3H]-QNB/[3H]-NMS from human recombinant Muscarinic acetylcholine M2 receptor expressed in stable CHO cells at 10 uM after 90 mins by microbeta scintillation counting method relative to control; type: cell-based
T3 sequence (whole entry): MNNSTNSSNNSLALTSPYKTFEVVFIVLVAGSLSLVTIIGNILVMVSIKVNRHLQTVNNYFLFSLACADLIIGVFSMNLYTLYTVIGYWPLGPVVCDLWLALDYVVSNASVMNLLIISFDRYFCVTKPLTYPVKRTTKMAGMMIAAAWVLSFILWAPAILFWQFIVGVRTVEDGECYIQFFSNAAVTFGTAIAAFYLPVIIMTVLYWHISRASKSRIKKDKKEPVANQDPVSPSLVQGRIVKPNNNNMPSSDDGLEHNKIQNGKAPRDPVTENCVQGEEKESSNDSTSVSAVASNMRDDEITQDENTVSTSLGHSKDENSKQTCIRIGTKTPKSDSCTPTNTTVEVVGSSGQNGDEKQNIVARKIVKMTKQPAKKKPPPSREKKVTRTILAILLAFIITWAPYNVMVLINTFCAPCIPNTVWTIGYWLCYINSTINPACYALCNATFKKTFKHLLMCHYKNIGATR

Chain of 5-hydroxytryptamine receptor 1E (P28566 whole entry): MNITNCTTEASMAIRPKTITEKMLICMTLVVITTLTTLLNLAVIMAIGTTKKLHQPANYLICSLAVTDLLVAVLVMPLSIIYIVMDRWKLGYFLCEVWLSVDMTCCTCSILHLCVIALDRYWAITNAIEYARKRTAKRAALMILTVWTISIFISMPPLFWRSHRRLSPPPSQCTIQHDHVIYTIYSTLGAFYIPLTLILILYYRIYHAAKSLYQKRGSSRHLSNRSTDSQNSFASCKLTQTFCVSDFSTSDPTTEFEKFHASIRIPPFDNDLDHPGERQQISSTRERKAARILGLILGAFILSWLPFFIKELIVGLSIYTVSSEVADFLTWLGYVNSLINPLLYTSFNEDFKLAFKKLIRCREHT
Chain of 5-hydroxytryptamine receptor 2B (P41595 whole entry): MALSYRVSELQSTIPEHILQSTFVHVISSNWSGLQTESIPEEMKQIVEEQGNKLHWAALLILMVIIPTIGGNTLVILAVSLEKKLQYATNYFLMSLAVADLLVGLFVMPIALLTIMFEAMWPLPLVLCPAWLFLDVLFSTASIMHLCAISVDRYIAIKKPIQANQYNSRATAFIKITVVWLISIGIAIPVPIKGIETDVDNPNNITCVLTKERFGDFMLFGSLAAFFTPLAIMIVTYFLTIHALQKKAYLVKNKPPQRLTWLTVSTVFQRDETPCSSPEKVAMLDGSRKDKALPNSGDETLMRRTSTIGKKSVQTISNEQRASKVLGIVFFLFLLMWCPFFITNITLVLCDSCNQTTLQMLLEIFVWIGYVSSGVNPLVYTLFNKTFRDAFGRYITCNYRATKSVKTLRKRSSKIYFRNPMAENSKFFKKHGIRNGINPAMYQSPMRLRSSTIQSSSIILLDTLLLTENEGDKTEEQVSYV
Chain of Sigma intracellular receptor 2 (Q5BJF2 whole entry): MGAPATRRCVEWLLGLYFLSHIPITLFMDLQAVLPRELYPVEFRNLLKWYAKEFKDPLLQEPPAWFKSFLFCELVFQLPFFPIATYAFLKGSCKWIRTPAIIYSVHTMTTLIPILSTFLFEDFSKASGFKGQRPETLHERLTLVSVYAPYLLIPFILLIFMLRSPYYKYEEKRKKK
Chain of Histamine H1 receptor (P35367 whole entry): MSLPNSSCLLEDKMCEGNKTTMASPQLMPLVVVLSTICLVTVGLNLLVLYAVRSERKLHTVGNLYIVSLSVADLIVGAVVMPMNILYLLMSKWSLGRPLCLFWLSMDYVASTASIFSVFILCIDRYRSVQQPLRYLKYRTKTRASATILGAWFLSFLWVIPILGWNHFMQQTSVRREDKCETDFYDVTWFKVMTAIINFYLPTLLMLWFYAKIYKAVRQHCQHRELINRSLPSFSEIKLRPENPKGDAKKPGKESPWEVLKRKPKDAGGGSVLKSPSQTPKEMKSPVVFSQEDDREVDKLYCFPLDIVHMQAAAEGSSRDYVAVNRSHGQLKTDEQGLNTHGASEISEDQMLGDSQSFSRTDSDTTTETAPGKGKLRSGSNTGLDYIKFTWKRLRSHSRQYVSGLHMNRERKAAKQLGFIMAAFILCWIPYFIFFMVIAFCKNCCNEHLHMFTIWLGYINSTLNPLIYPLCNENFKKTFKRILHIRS
Chain of 5-hydroxytryptamine receptor 7 (P34969 whole entry): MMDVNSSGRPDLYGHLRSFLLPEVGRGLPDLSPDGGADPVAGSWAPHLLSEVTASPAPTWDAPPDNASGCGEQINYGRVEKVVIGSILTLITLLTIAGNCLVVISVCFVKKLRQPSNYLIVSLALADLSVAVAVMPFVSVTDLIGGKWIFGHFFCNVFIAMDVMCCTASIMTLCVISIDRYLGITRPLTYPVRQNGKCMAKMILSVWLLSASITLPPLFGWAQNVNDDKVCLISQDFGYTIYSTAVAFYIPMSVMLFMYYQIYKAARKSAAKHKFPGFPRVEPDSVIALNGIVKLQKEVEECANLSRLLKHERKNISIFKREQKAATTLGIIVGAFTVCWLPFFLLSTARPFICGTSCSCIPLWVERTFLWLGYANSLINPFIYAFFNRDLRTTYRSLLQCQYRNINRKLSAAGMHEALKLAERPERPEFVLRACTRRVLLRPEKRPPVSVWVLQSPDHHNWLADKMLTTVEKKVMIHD
Chain of D(1B) dopamine receptor (P21918 whole entry): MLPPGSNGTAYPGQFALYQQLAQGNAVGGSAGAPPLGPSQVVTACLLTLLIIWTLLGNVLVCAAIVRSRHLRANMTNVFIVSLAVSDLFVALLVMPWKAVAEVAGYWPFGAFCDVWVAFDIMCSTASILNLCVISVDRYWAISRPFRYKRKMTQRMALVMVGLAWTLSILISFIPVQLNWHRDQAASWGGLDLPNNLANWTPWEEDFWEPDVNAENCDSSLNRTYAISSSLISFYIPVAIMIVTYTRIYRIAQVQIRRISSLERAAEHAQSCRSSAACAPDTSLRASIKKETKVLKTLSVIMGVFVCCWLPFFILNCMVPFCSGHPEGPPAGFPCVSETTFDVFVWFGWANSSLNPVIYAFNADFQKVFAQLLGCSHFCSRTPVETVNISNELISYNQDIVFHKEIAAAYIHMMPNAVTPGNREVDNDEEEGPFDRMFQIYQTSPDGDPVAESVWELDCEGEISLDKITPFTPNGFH

Row | SMILES | Ki [1] [µM] | Ki [2] [µM] | Ki ([3]; read-out: pKi (converted)) [µM] | Ki [4] [µM] | Ki (D(1B) dopamine receptor) [µM] | pKi [5] | Ki (Histamine H1 receptor) [µM] | Ki [6] [µM] | inhibition [7] [%] | inhibition [8] [%] | Ki ([3]; read-out: Ki) [µM]
1 | CC[C@H]1c2cc(C)ccc2OC[C@@]1(C)N (racemic) | > 10 | 0.178 | > 10 | > 10 | > 10 | < 5 | > 10 | > 10 | < 50 | < 50 | 
2 | COc1cc(OC)c2c(c1)OC[C@@]1(C)NCC[C@@H]21 (racemic) | > 10 | 0.251 | 1.26 | > 10 | > 10 | < 5 | > 10 | > 10 | < 50 | < 50 | 
3 | C[C@@]12CN(c3ccccc3)c3ccccc3[C@@H]1CCN2 (racemic) | > 10 |  |  | 1 | > 10 |  | > 10 | 1 |  |  | 0.0063
4 | CC[C@H]1c2cc(OC)ccc2CC[C@@]1(C)N (racemic) | > 10 | 0.145 | > 10 | > 10 | > 10 | < 5 | 3.16 | > 10 | < 50 | < 50 | 
5 | CC[C@H]1c2ccccc2N(c2ccccc2)C[C@@]1(C)N (racemic) | > 10 | 0.794 | 1 | > 10 | > 10 |  | > 10 | 0.631 |  |  | 
